ChEMBL document CHEMBL2380280, “Xanthates and trithiocarbonates strongly inhibit carbonic anhydrases and show antiglaucoma effects in vivo” (J Med Chem, 2013)
Blank lines part the entries; values can stand above or below the molecule they belong to. Active and inactive are the calls of the source. The rule behind the calls is not given here.

Experiments:
Carbonic anhydrase 9 = Carbonic anhydrase 9 (Homo sapiens, UniProt Q16790); experiment: Inhibition of recombinant human CA9 transmembrane isoform preincubated for 15 mins by stopped-flow CO2 hydration assay
Oryctolagus cuniculus [1] = experiment: Antiglaucoma activity in hypertensive New Zealand albino rabbit model assessed as decrease in carbomer-induced intraocular pressure at 2% administered to eye measured up to 200 to 250 mins by tanometric analysis; type: functional, organism-based
In short: (§1)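 Adult male New Zealand albino rabbits, 2−2.5 kg. Glaucoma induced by bilateral anterior-chamber injection of 0.1 mL 0.25% carbomer under im tiletamine/zolazepam plus xilazine anaesthesia. Once IOP was stably raised, drug was instilled into one eye and vehicle into the contralateral eye, three animals per drug. IOP was read by Tono-Pen tonometer after oxybuprocaine drops, before dosing and at 30, 60, 90, 120, 240 and 300 min.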

Oryctolagus cuniculus [2] = experiment: Antiglaucoma activity in hypertensive New Zealand albino rabbit model assessed as decrease in carbomer-induced intraocular pressure at 2% administered to eye after 50 to 100 mins by tanometric analysis (reference value: 35 to 40 mmHg); type: functional; in short: as §1
Oryctolagus cuniculus [3] = experiment: Antiglaucoma activity in normotensive New Zealand rabbit model assessed as decrease in intraocular pressure at 2% administered to eye vitreous by tanometric analysis; type: functional
Carbonic anhydrase 12 = Carbonic anhydrase 12 (Homo sapiens, UniProt O43570); experiment: Inhibition of recombinant human CA12 transmembrane isoform preincubated for 15 mins by stopped-flow CO2 hydration assay
Carbonic anhydrase 12, sequence (O43570 whole entry, canonical isoform): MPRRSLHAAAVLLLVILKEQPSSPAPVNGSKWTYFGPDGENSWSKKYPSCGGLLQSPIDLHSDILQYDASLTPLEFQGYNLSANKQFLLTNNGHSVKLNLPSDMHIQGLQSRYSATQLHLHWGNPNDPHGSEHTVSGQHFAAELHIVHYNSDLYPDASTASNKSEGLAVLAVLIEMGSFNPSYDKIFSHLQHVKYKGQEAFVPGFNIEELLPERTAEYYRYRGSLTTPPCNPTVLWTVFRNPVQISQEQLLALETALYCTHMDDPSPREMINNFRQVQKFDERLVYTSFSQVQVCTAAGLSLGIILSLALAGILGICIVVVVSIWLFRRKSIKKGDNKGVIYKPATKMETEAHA

Carbonic anhydrase 2 = Carbonic anhydrase 2 (Homo sapiens, UniProt P00918); experiment: Inhibition of recombinant human CA2 cytosolic isoform preincubated for 15 mins by stopped-flow CO2 hydration assay
Carbonic anhydrase 1 = Carbonic anhydrase 1 (Homo sapiens, UniProt P00915); experiment: Inhibition of recombinant human CA1 cytosolic isoform preincubated for 15 mins by stopped-flow CO2 hydration assay
Carbonic anhydrase 1, sequence (P00915 whole entry, canonical isoform): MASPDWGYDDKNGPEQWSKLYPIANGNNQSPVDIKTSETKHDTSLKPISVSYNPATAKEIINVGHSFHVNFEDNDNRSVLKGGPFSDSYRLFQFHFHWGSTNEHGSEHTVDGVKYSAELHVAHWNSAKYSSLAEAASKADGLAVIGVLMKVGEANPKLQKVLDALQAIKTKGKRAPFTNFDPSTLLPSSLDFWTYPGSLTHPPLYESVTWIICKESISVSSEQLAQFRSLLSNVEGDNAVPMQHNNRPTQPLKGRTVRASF

Oryctolagus cuniculus [4] = experiment: Antiglaucoma activity in hypertensive New Zealand albino rabbit model assessed as decrease in carbomer-induced intraocular pressure at 2% administered to eye after > 250 mins by tanometric analysis; type: functional, organism-based; in short: as §1
Oryctolagus cuniculus [5] = experiment: Antiglaucoma activity in hypertensive New Zealand albino rabbit model assessed as decrease in carbomer-induced intraocular pressure at 2% administered to eye after 100 mins by tanometric analysis (reference value: 35 to 40 mmHg); type: functional; in short: as §1
Oryctolagus cuniculus [6] = experiment: Antiglaucoma activity in hypertensive New Zealand albino rabbit model assessed as decrease in carbomer-induced intraocular pressure at 2% administered to eye after 150 mins by tanometric analysis; type: functional, organism-based; in short: as §1
Oryctolagus cuniculus [7] = experiment: Antiglaucoma activity in normotensive New Zealand rabbit model assessed as decrease in intraocular pressure administered to eye vitreous by tanometric analysis; type: functional, organism-based

Structure (SMILES): CC(C)OC(=S)S
Ki (Carbonic anhydrase 9): 0.531 µM

Structure (SMILES): CCCCCOC(=S)S
Ki (Carbonic anhydrase 9): 0.403 µM

Structure (SMILES): S=C(S)OC1CCCCC1
Ki (Carbonic anhydrase 9): 0.0788 µM

Structure (SMILES): S=C(S)OCc1ccccc1
Ki (Carbonic anhydrase 9): 0.0081 µM

Structure (SMILES): S=C(S)OC1CCCC1
Ki (Carbonic anhydrase 12): 0.0747 µM
Ki (Carbonic anhydrase 9): 0.0472 µM
Ki (Carbonic anhydrase 2): 0.366 µM
Ki (Carbonic anhydrase 1): 0.532 µM

Structure (SMILES): COC(=S)S
Ki (Carbonic anhydrase 9): 0.631 µM

Structure (SMILES): S=C([S-])OCC(c1ccccc1)c1ccccc1.[K+]
Activity (Oryctolagus cuniculus [4]): Active
Activity (Oryctolagus cuniculus [5]): 12 mmHg
Activity (Oryctolagus cuniculus [1]): Active
Activity (Oryctolagus cuniculus [3]): 1 mmHg
Ki (Carbonic anhydrase 9): 0.058 µM

Structure (SMILES): S=C(S)OC1CC2CC1C1CCCC21 (centres undefined)
Ki (Carbonic anhydrase 12): 0.835 µM
Ki (Carbonic anhydrase 9): 0.643 µM
Ki (Carbonic anhydrase 2): 0.0066 µM
Ki (Carbonic anhydrase 1): 0.0634 µM

Structure (SMILES): CCN[C@H]1C[C@H](C)S(=O)(=O)c2sc(S(N)(=O)=O)cc21
Activity (Oryctolagus cuniculus [6]): inactive
Activity (Oryctolagus cuniculus [7]): inactive

Structure (SMILES): CCOC(=S)S
Ki (Carbonic anhydrase 9): 0.566 µM

The remaining molecules from weak to strong by Ki (Carbonic anhydrase 9), led by results:

Ki (Carbonic anhydrase 9): 0.831 µM
Structure (SMILES): CN(C)CCOCCOC(=S)[S-].[K+]
Activity (Oryctolagus cuniculus [1]): Active
Activity (Oryctolagus cuniculus [2]): 4 mmHg
Activity (Oryctolagus cuniculus [3]): 1 mmHg

Ki (Carbonic anhydrase 9): 0.779 µM
Structure (SMILES): S=C([S-])OCCC12CC3CC(CC(C3)C1)C2.[K+]
Activity (Oryctolagus cuniculus [1]): Active
Activity (Oryctolagus cuniculus [2]): 4 mmHg
Activity (Oryctolagus cuniculus [3]): 1 mmHg

Ki (Carbonic anhydrase 9): 0.776 µM
Structure (SMILES): S=C(S)OCC12CC3CC(CC(C3)C1)C2

Ki (Carbonic anhydrase 9): 0.765 µM
Structure (SMILES): CC(C)(C)OC(=O)NCCCCCCOC(=S)S

Ki (Carbonic anhydrase 9): 0.76 µM
Structure (SMILES): CN(C)CCOC(=S)S

Ki (Carbonic anhydrase 9): 0.678 µM
Structure (SMILES): N#CNC(=S)S

Ki (Carbonic anhydrase 9): 0.622 µM
Structure (SMILES): CC(C)(C)OC(=O)NCCCCOC(=S)[S-].[K+]
Activity (Oryctolagus cuniculus [1]): Active
Activity (Oryctolagus cuniculus [2]): 4 mmHg
Activity (Oryctolagus cuniculus [3]): 1 mmHg

Ki (Carbonic anhydrase 9): 0.322 µM
Structure (SMILES): CC(C)CCOC(=S)S

Ki (Carbonic anhydrase 9): 0.0721 µM
Structure (SMILES): CCCCCCCCOC(=S)S

Ki (Carbonic anhydrase 9): 0.0078 µM
Structure (SMILES): S=C(S)SCc1ccccc1

Ki (Carbonic anhydrase 9): 0.0043 µM
Structure (SMILES): S=C([S-])OCCc1ccccn1.[K+]
Activity (Oryctolagus cuniculus [1]): Active
Activity (Oryctolagus cuniculus [2]): 4 mmHg
Activity (Oryctolagus cuniculus [3]): 1 mmHg
